Laboratory results from ChEMBL document CHEMBL1137555, “Aminocyclohexylsulfonamides: discovery of metabolically stable alpha(1a/1d)-selective adrenergic receptor antagonists for the treatment of benign prostatic hyperplasia/lower urinary tract symptoms (BPH/LUTS)” (Bioorg Med Chem Lett, 2007).

Assays:
D(2) dopamine receptor = D(2) dopamine receptor (Homo sapiens, UniProt P14416); assay: Binding affinity to human cloned dopamine D2 receptor
[1] = Metabolic stability in human liver microsomes; format: ADME, Microsome
Procedure, shortened: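 Human liver microsomal metabolism assay; read-out was half-life (T1/2, min).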

[2] = biological target: T1, Alpha-1D adrenergic receptor (Homo sapiens, UniProt P25100); assay: Binding affinity to human cloned adrenergic alpha-1d receptor
T1 sequence (P25100 whole entry): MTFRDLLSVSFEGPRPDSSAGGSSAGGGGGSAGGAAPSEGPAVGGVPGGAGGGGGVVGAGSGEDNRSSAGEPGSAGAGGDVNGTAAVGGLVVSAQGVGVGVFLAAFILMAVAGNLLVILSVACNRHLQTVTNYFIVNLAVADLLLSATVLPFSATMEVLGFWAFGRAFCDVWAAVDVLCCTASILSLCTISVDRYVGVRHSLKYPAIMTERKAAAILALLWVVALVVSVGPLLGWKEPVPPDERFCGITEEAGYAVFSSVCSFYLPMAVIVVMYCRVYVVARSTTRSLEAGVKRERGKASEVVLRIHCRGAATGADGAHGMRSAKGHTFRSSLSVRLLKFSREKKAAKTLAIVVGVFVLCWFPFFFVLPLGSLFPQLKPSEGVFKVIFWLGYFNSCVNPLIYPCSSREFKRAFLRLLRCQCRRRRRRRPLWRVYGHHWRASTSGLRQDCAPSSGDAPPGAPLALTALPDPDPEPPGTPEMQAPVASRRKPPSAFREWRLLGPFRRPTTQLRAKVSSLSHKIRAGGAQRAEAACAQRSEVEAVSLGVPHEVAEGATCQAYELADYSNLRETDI

[3] = biological target: T2, Alpha-1B adrenergic receptor (Homo sapiens, UniProt P35368); assay: Binding affinity to human cloned adrenergic alpha-1b receptor
T2 sequence (P35368 whole entry): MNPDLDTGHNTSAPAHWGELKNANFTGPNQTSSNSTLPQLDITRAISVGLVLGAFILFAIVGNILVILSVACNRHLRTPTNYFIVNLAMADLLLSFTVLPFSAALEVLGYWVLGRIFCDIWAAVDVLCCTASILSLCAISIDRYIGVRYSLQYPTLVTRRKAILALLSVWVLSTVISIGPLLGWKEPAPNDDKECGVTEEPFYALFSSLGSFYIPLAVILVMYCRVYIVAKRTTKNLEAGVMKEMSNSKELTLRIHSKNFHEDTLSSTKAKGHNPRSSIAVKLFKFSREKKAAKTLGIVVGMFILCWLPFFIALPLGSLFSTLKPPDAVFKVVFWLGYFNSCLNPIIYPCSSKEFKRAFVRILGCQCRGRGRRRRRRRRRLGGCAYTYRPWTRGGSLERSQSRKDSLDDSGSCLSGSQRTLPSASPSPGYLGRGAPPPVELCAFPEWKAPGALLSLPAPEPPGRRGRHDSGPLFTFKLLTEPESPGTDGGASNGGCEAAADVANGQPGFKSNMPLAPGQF

[4] = biological target: T3, Alpha-1A adrenergic receptor (Homo sapiens, UniProt P35348); assay: Binding affinity to human cloned adrenergic Alpha-1A receptor
T3 sequence (P35348 whole entry): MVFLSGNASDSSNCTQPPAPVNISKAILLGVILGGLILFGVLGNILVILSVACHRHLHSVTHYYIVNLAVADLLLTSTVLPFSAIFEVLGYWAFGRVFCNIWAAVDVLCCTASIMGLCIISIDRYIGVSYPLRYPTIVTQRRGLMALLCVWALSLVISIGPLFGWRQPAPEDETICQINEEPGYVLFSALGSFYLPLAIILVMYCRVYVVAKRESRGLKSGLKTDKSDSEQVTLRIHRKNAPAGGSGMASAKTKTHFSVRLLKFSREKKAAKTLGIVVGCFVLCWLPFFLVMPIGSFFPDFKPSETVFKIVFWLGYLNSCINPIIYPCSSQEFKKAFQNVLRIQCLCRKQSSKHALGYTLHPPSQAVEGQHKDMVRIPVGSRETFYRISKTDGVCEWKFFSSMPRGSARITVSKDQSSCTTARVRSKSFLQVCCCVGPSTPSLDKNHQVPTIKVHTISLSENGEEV

Chain of D(2) dopamine receptor (P14416 whole entry): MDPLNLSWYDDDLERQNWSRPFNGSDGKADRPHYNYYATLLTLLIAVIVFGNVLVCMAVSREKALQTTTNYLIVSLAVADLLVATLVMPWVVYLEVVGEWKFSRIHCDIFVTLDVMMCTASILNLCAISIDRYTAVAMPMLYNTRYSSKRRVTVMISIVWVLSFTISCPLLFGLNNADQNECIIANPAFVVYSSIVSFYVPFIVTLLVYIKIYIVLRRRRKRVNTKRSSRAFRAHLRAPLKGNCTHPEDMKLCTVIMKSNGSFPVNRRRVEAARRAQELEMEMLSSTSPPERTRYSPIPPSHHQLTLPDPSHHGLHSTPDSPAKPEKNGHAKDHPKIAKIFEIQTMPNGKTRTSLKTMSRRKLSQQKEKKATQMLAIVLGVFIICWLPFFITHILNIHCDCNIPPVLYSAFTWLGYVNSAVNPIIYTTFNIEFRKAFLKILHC

In the case of COc1ccc(S(=O)(=O)N[C@H]2CC[C@@H](N3CCC(c4ccccc4OCCF)CC3)CC2)cc1OC, the Ki (D(2) dopamine receptor) is reported as 330 nM and the half-life [1] is reported as 20 min.

COc1ccc(S(=O)(=O)N[C@H]2CC[C@@H](N3CCN(c4ccccc4OCC(F)(F)F)CC3)CC2)cc1OC showed a Ki (D(2) dopamine receptor) of 192 nM, a Ki [2] of 0.35 nM and a Ki [3] of 86 nM. The half-life [1] was 35 min.

Compound CC(C)Oc1ccccc1N1CCN([C@H]2CC[C@@H](NS(=O)(=O)c3ccc(S(C)(=O)=O)cc3)CC2)CC1 has a half-life [1] of 2.5 min.

For COc1ccc(Cl)cc1S(=O)(=O)N[C@H]1CC[C@@H](N2CCN(c3ccccc3OC(C)C)CC2)CC1, the half-life [1] was < 2 min.

In the case of COc1ccc(S(=O)(=O)N[C@H]2CC[C@H](N3CCN(c4ccccc4OCC(F)(F)F)CC3)CC2)cc1OC, the Ki (D(2) dopamine receptor) is reported as 114 nM and the Ki [3] is reported as 39 nM.

For CC(C)Oc1ccccc1N1CCN([C@H]2CC[C@@H](NS(=O)(=O)c3ccc(Cl)cc3Cl)CC2)CC1, the half-life [1] was 3.5 min.

With COc1ccc(C)cc1S(=O)(=O)N[C@H]1CC[C@@H](N2CCN(c3ccccc3OC(C)C)CC2)CC1 the half-life [1] was < 2 min.

With COc1ccc(F)cc1S(=O)(=O)N[C@H]1CC[C@@H](N2CCN(c3ccccc3OC(C)C)CC2)CC1 the half-life [1] was < 2 min.

CCN([C@H]1CC[C@@H](N2CCN(c3ccccc3OC(C)C)CC2)CC1)S(=O)(=O)c1ccc(OC)c(OC)c1 showed a Ki (D(2) dopamine receptor) of 113 nM.

Compound COc1ccc(S(=O)(=O)N[C@H]2CC[C@@H](N3CCC(c4ccccc4OCC(F)F)CC3)CC2)cc1OC has a Ki (D(2) dopamine receptor) of 228 nM, a Ki [2] of 8.6 nM and a Ki [3] of 278 nM. It also gave a half-life [1] of 21 min.

Work on COc1ccc(S(=O)(=O)N[C@H]2CC[C@@H](N3CCC(c4ccccc4OC(C)C)CC3)CC2)cc1OC yielded a Ki (D(2) dopamine receptor) of 165 nM, a Ki [4] of 1.8 nM and a Ki [2] of 1.7 nM. It also gave a Ki [3] of 151 nM and a half-life [1] of 12 min.

In the case of COc1ccc(S(=O)(=O)N[C@H]2CC[C@@H](N3CCC(c4ccccc4OC4CC4)CC3)CC2)cc1OC, the half-life [1] is reported as 18 min.

In the case of COc1ccc(S(=O)(=O)N[C@H]2CC[C@@H](N3CCN(c4ccccc4OC(C)C)CC3)CC2)cc1OC, the Ki (D(2) dopamine receptor) is reported as 136 nM, the Ki [2] is reported as 0.68 nM and the Ki [3] is reported as 106 nM. The half-life [1] was 4.9 min.

With COc1ccc(S(=O)(=O)N[C@H]2CC[C@@H](N3CCC(c4ccccc4OCC(F)(F)F)CC3)CC2)cc1OC the half-life [1] was 56 min.

In the case of CCN([C@H]1CC[C@H](N2CCN(c3ccccc3OC(C)C)CC2)CC1)S(=O)(=O)c1ccc(OC)c(OC)c1, the Ki (D(2) dopamine receptor) is reported as 2.7 nM.
